We go through 5 compounds from ChEMBL document CHEMBL1148127, “Antimicrobial activities of a new schizozygane indoline alkaloid from Schizozygia coffaeoides and the revised structure of isoschizogaline” (2002).

Converted amounts (≈) assume the structure as drawn.

Holding throughout (assay type): functional
The test system of one assay is Bacillus subtilis. Nature of the assay: Antimicrobial activity against Bacillus subtilis NCTC 10073 after 24 hrs by microdilution technique. As to conditions: NCTC 10073, 24 h. Put shortly: (§1)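 Bacteria were grown on nutrient agar at 37 °C for 24 h. Fresh suspensions were standardized to 10^5 CFU per 100 µL and added to microdilution wells. Compounds were dissolved in DMSO with an initial concentration of 500 µg/mL. Ampicillin served as the positive control, with a DMSO-alone check. Growth was read visually and the MIC recorded.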
Background: Broth dilution looks for growth in wells or tubes with falling amounts of substance.

A further assay relates to Staphylococcus aureus. The assay is described as follows: Antimicrobial activity against Staphylococcus aureus NCIMB 9515 after 24 hrs by microdilution technique. Put shortly: as §1
For a further assay, the system named is Pseudomonas aeruginosa. Nature of the assay: Antimicrobial activity against Pseudomonas aeruginosa NCIMB 10421 after 24 hrs by microdilution technique. Put shortly:
as §1

A further assay relates to Escherichia coli. Nature of the assay: Antimicrobial activity against Escherichia coli NCTC 9002 after 24 hrs by microdilution technique. As to conditions: NCTC 9002, 24 h. The gist of the method:
as §1

The next assay has as its system Epidermophyton floccosum. Nature of the assay: Antimicrobial activity against Epidermophyton floccosum after 10 days by microdilution technique. As to conditions: 240 h. The gist of the method: (§2)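 Dermatophytes were grown on Sabouraud's dextrose agar at 26 °C for 10 days. Fresh inocula were standardized to 10^4 CFU per 100 µL for broth microdilution against compound in DMSO (initial 500 µg/mL). Plates were kept at 26 °C for 10 days and inspected visually every day, and the MIC was recorded. Controls were ketoconazole and DMSO alone.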

The subject of assay [1] is Cladosporium cladosporioides. Nature of the assay: Antimicrobial activity against Cladosporium cladosporioides IMI 299104 after 10 days by microdilution technique. The note with it: 240 h. Put shortly:
(§3)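 These plant-pathogenic Cladosporium strains were cultured on potato dextrose agar at 26 °C for 10 days. Suspensions were standardized to 10^4 CFU per 100 µL and tested by microdilution against compound dissolved in DMSO (initial 500 µg/mL). Plates were held at 26 °C for 10 days with daily visual growth checks, and the MIC was recorded. Controls were ketoconazole and DMSO alone.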

Assay [2] has as its system Trichophyton mentagrophytes. The assay is described as follows: Antimicrobial activity against Trichophyton mentagrophytes NCPF 224 after 10 days by microdilution technique. As to conditions: 240 h. The gist of the method: as §2
The next assay relates to Trichophyton tonsurans. The assay is described as follows: Antimicrobial activity against Trichophyton tonsurans EQ 4329 after 10 days by microdilution technique. The note with it: 240 h. Put shortly: as §2
For the next assay, the system named is Candida albicans. The assay is described as follows: Antimicrobial activity against Candida albicans after 24 hrs by microdilution technique. The gist of the method:
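Yeast was cultured on Sabouraud's dextrose agar at 30 °C for 24 h. A fresh suspension was standardized to 10^4 CFU per 100 µL and added to microdilution wells holding compound in DMSO (initial 500 µg/mL). Plates were incubated at 30 °C for 24 h and checked visually for growth to give the MIC. Controls were ketoconazole and DMSO alone.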

In assay [3] the test system is Trichophyton interdigitale. The assay is described as follows: Antimicrobial activity against Trichophyton interdigitale EQ 4115 after 10 days by microdilution technique. The note with it: 240 h. Put shortly:
as §2

For a further assay, the system named is Nannizzia gypsea. The assay is described as follows: Antimicrobial activity against Microsporum gypseum NCPF 40 after 10 days by microdilution technique. As to conditions: 240 h. Put shortly: as §2
Another assay has as its system Cladosporium herbarum. Nature of the assay: Antimicrobial activity against Cladosporium herbarum after 10 days by microdilution technique. The note with it: 240 h. Put shortly:
as §3

By MIC is commonly meant the least concentration at which growth counts as inhibited. Read a high MIC as a less susceptible organism. With `CC1(C)S[C@@H]2[C@H](NC(=O)[C@H](N)c3ccccc3)C(=O)N2[C@H]1C(=O)O` [AMPICILLIN], the MIC turned out to be 12.5 µg/mL (≈ 35.8 µM) in the assay with Bacillus subtilis, 12.5 µg/mL (≈ 35.8 µM) against Staphylococcus aureus, 25 µg/mL (≈ 71.5 µM) in the assay on Pseudomonas aeruginosa and 20 µg/mL (≈ 57.2 µM) against Escherichia coli.
For `O=C1C[C@]23C=CCN4CC[C@H]5c6cc7c(cc6N1[C@@]5(CC2)[C@@H]43)OCO7` [SCHIZOZYGINE], the MIC (with Epidermophyton floccosum; in [1]; in [2]; with Bacillus subtilis; in the assay with Staphylococcus aureus; in the assay with Pseudomonas aeruginosa) was more than 500 µg/mL in each case. For the same compound, the minimum inhibitory concentration (MIC) (against Trichophyton tonsurans; in the assay with Candida albicans; in assay [3]; in the assay with Nannizzia gypsea; with Cladosporium herbarum; with Escherichia coli) was more than 500 µg/mL each time.
For the compound `COc1ccc2c(c1)N1C(=O)C[C@]34C=CCN5CC[C@@H]2[C@@H](CC3)[C@]514` [ISOSCHIZOGALINE], the MIC is more than 500 µg/mL in the assay on Epidermophyton floccosum; more than 500 µg/mL in [1]; more than 500 µg/mL in [2]; 62.5 µg/mL (≈ 194 µM) against Bacillus subtilis; 125 µg/mL (≈ 388 µM) in the assay on Staphylococcus aureus; more than 500 µg/mL with Pseudomonas aeruginosa. Also, the MIC (with Trichophyton tonsurans; against Candida albicans; in [3]; in the assay on Nannizzia gypsea; against Cladosporium herbarum; against Escherichia coli) was more than 500 µg/mL throughout.
On to `O=C1[C@H](O)[C@]23C=CCN4CC=C5c6cc7c(cc6N1[C@@]5(CC2)[C@@H]43)OCO7`, for which the minimal inhibitory concentration (MIC) was more than 1.95 µg/mL in the assay with Epidermophyton floccosum; 7.8 µg/mL (≈ 22.3 µM) in [1]; less than 1.95 µg/mL in [2]; more than 500 µg/mL in the assay with Bacillus subtilis; more than 500 µg/mL in the assay with Staphylococcus aureus; more than 500 µg/mL in the assay with Pseudomonas aeruginosa. The MIC was 3.9 µg/mL (≈ 11.1 µM) against Trichophyton tonsurans; 7.8 µg/mL (≈ 22.3 µM) with Candida albicans; less than 3.9 µg/mL in [3]; 1.95 µg/mL (≈ 5.57 µM) against Nannizzia gypsea; 15.6 µg/mL (≈ 44.5 µM) in the assay on Cladosporium herbarum; 250 µg/mL (≈ 714 µM) against Escherichia coli.
For `CC(=O)N1CCN(c2ccc(OCC3COC(Cn4ccnc4)(c4ccc(Cl)cc4Cl)O3)cc2)CC1` (stereo not drawn) [KETOCONAZOLE], the minimum inhibitory concentration (MIC) was found to be 25 µg/mL (≈ 47 µM) with Epidermophyton floccosum; 25 µg/mL (≈ 47 µM) in assay [1]; 6.25 µg/mL (≈ 11.8 µM) in assay [2]; 50 µg/mL (≈ 94.1 µM) against Trichophyton tonsurans; 25 µg/mL (≈ 47 µM) with Candida albicans; 25 µg/mL (≈ 47 µM) in assay [3]. The MIC against Nannizzia gypsea was determined as 6.25 µg/mL (≈ 11.8 µM); with Cladosporium herbarum it was 50 µg/mL (≈ 94.1 µM).
